An excerpt weighted towards active compounds, which were near 2.1% of everything screened.
MC4R ag barr: MC4R agonists recruiting beta-arrestin, primary screen, cell-based, luminescence, agonist arm of biased-ligand search | U2OS MC4R beta-arrestin complementation; percent of melanotan II response, DMSO zero | activation, % at 8.9 µM | 360,000 compounds, 0.98% hits;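 active means activation above a per-plate cutoff, the mean activation of sample wells on that plate plus 3 SD, cut at about 8% in these data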
Target sequence (P32245 whole entry, looked up): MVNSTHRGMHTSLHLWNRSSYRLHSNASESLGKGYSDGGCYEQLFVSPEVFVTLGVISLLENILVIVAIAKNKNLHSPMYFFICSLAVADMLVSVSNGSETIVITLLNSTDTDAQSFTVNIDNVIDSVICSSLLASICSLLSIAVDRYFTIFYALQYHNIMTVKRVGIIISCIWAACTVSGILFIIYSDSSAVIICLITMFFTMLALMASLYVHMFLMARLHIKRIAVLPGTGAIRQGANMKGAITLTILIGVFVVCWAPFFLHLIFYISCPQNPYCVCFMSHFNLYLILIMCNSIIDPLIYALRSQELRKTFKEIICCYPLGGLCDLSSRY
SMARCA2 activ: SMARCA2 (BRM) function activators, primary screen, cell-based, luminescence, high throughput. MG213 cells, MMTV-luciferase reporter, dexamethasone, overnight. activation, % at 9.1 µM. 370,000 compounds, 1% hits; in the data active means activation above about 7.8%
F508del corr: F508del CFTR correction, initial screen, CFBE line, single point; CFBE cells, YFP halide quenching; stimulated with forskolin plus potentiator P3; % fluorescence drop versus neutral controls; activity (quench increase), % at 7.58 µM; 350,000 compounds, 0.36% hits;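 active means mean added fluorescence quench of at least 8% versus neutral control, with both replicates also reaching 8%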;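 further: cells transiently co-express mutant CFTR-F508del with the halide-sensitive YFP; corrector assay measuring rescue of mutant channel to the surface after 24 h compound exposure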
MC4R antagonist: MC4R antagonists of cAMP signaling, primary screen, cell-based, TR-FRET, antagonist arm of biased-ligand search. MC4R-expressing cells, MTII-stimulated cAMP, LANCE TR-FRET. inhibition, % at 6.5 µM. 360,000 compounds, 0.48% hits;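 active means inhibition above its plate's cutoff, the mean of tested wells on that plate plus 3 SD, cut at about 29% in these data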
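System – human MC4R-expressing U2OS cells · Also added – Melanotan II · Dosing – one concentration, 6.5 µM nominal · Timing – 30-min compound, 1-h challenge, 1-h detection, room temperature · Measured by – Eu-cAMP/anti-cAMP TR-FRET, emission 671 nm · Replicates – singlicate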
Each line names hits and unclear results; the compound was inactive in the other large screens.

CC(C)(C)c1ccc(OCC(=O)Nc2ccc3c4c(cccc24)C(=O)NC3=O)cc1	F508del corr 20
COc1ccc(-c2nn(-c3ccccc3)cc2C=O)cc1[N+](=O)[O-]	MC4R ag barr 9.5
CC(C)=CCC/C(C)=C/Cc1c(O)ccc(C(=O)/C=C/c2ccc(O)cc2)c1O	MC4R ag barr 8.6
CC(C)OC(=O)c1sc2nc(-c3ccccc3)ccc2c1N	MC4R ag barr 9.5
CC(C)(C)C1CCc2sc(C(=O)NNC(=O)CCl)cc2C1 (configuration not stated)	MC4R ag barr 19
O=C(/C=C/c1cccc(Cl)c1)NCCc1ccccc1	none (no result: F508del corr)
CC(C)C#Cc1ccc2c(c1)O[C@@H](CN(C)C(=O)c1ccccn1)[C@@H](C)CN([C@H](C)CO)S2(=O)=O	none (no result: MC4R ag barr, SMARCA2 activ, MC4R antagonist)
CC(=O)c1ccc(Nc2cc(C)nc3c(C)cc(C)cc23)cc1	F508del corr 17
Cc1c(C)c2c(OCC(=O)N3CCC(O)CC3)cc3c(c2oc1=O)CCC(C)(C)O3	F508del corr 9.2
CC(C)C#Cc1ccc2c(c1)O[C@@H](CN(C)C(=O)c1ccncc1)[C@H](C)CN([C@H](C)CO)S2(=O)=O	none (no result: MC4R ag barr, SMARCA2 activ, MC4R antagonist)
CN(C(=O)COC(=O)c1ccc(C(C)(C)C)cc1)C1CCS(=O)(=O)C1 (configuration not stated)	none
CC[n+]1c(C)sc2c3ccsc3ccc21	none
COC(=O)c1ccc(C(=O)NC2CCCc3c2cnn3-c2cc(F)cc(F)c2)nc1 (configuration not stated)	F508del corr 9.6
C/C=C/c1ccc([C@@H]2[C@H](CO)N3CCCCN(S(=O)(=O)c4ccccc4)C[C@@H]23)cc1	F508del corr 31 (no result: MC4R ag barr, SMARCA2 activ, MC4R antagonist)
CN1CCN(C(=O)C[C@@H]2CC[C@@H]3[C@@H](COc4ccc(NC(=O)C5CCC5)cc4C(=O)N3C)O2)CC1	none (no result: MC4R ag barr, SMARCA2 activ, MC4R antagonist)
N#Cc1nc(-c2ccc(Cl)cc2)oc1NCc1cccc2c1OCO2	MC4R ag barr 8.5 (no result: F508del corr)
CCCCn1cnc2sc(-c3ccccc3)cc2c1=O	SMARCA2 activ 7.8 (no result: F508del corr)
C[C@H](CO)N1C[C@H](C)[C@H](CN(C)Cc2ccc(Cl)c(Cl)c2)Oc2c(NS(=O)(=O)c3ccc(Cl)cc3)cccc2C1=O	none (no result: MC4R ag barr, SMARCA2 activ, MC4R antagonist)
CCS(=O)(=O)N1CC(=O)N2[C@H](C1)[C@@H](c1ccc(-c3ccc(C)cc3)cc1)[C@@H]2CO	none (no result: MC4R ag barr, SMARCA2 activ, MC4R antagonist)
COc1ccccc1-c1cnc2c(c1)C(=O)N([C@@H](C)CO)C[C@@H](C)[C@H](CN(C)Cc1cccc(F)c1)O2	none (no result: MC4R ag barr, SMARCA2 activ, MC4R antagonist)
O=C1C=CC(=O)N1c1cccc(-c2ccccc2)c1	MC4R antagonist 48
CCOc1ccc(C(=O)COC(=O)Cc2n[nH]c(=O)c3ccccc23)cc1	F508del corr 13.4
COc1ccc(NC(=O)N(C)C[C@H]2OCCCC[C@H](C)Oc3ccc(NC(=O)CCC(F)(F)F)cc3C(=O)N([C@@H](C)CO)C[C@@H]2C)cc1	none (no result: MC4R ag barr, SMARCA2 activ, MC4R antagonist)
O=C(Nc1ccc(F)c(F)c1)c1cnc(-c2ccccc2)nc1-c1ccccc1	MC4R ag barr 8.7 (no result: F508del corr)
O=C(C(Cc1ccccc1)n1cccc1)N1CCCCC1 (configuration not stated)	F508del corr 10
O=C(CNC(=O)c1ccccc1F)NCCc1ccc(Cl)cc1	none
COC(=O)c1cc2c(n1S(=O)(=O)c1ccc(C)cc1)C(=O)C(=O)c1[nH]cc(C(=O)OCc3ccccc3)c1-2	MC4R ag barr 37 (no result: SMARCA2 activ, F508del corr)
C[C@H]1CN([C@@H](C)CO)C(=O)c2cccc(NS(=O)(=O)c3ccc(F)cc3)c2O[C@H]1CN(C)Cc1ccccc1	none (no result: MC4R ag barr, SMARCA2 activ, MC4R antagonist)
C[C@@H]1CN([C@H](C)CO)S(=O)(=O)c2ccc(C#CC3CC3)cc2O[C@H]1CN(C)C	none (no result: MC4R ag barr, SMARCA2 activ, MC4R antagonist)
CC(=O)Nc1cc(-c2cccc(C(=O)NCCN(C)C)c2)cn2c(-c3ccc(F)c(Cl)c3)cnc12	none
CC[C@@H]1C(c2ccc(F)cc2)=NN(c2ccc(Br)cc2)[C@H]1C(=O)N1CCOC1=O	MC4R ag barr 9.6
Cc1cc(C)c(S(=O)(=O)NC2CC3CCC2C3)c(C)c1 (configuration not stated)	MC4R ag barr 8.5
O=C(COC(=O)C1CCC1)Nc1cc(S(=O)(=O)N2CCOCC2)ccc1Cl	F508del corr 13
C[C@H](CO)N1C[C@H](C)[C@@H](CN(C)C)Oc2cc(-c3cccc(C(=O)N(C)C)c3)ccc2S1(=O)=O	none (no result: MC4R ag barr, SMARCA2 activ, MC4R antagonist)
CCOC1=C/C(=C/c2c(N)n3nc(S(=O)(=O)CC)sc3nc2=O)C=CC1=O	F508del corr 9.9
CCc1ccc(NC(=O)N2CCC(c3ccccc3)C2)cc1 (configuration not stated)	none
CCCc1ccc(O)c(N=Cc2cc(Br)cc(OCC)c2O)c1	MC4R ag barr 12
O=C(/C=C/c1ccccc1)NCCOc1ccccc1	SMARCA2 activ 7.8 (no result: F508del corr)
COc1ccccc1OCCC(=O)OCC(=O)Nc1cc(S(=O)(=O)N2CCOCC2)ccc1Cl	none
CC(=O)N(C)C[C@H]1Oc2ncc(-c3cncnc3)cc2C(=O)N([C@@H](C)CO)C[C@@H]1C	none (no result: MC4R ag barr, SMARCA2 activ, MC4R antagonist)
O=C(CCN1C(=O)/C(=C/c2ccccc2)SC1=S)NCCc1ccc(O)cc1	MC4R ag barr 9.3 (no result: SMARCA2 activ, F508del corr)
CCCCN1CC(N2CCN(CCO)CC2)CS1(=O)=O (configuration not stated)	none (no result: MC4R ag barr, MC4R antagonist)
Cc1cc2nnc(SCC(=O)NCc3ccco3)n2c2ccccc12	F508del corr 9.8
C[C@H]1CN([C@@H](C)CO)C(=O)Cc2cc(NC(=O)NC3CCCCC3)ccc2O[C@H]1CN(C)Cc1ccncc1	none (no result: MC4R ag barr, SMARCA2 activ, MC4R antagonist)
CCOC(=O)c1c(C)oc2ccc(O)c(CN(C)C)c12	none (no result: F508del corr)
CO[C@@H]1CN(C)C(=O)c2cc(NS(=O)(=O)c3ccccc3)ccc2OC[C@H](C)NC[C@@H]1C	none (no result: MC4R ag barr, SMARCA2 activ, MC4R antagonist)
O=C1/C(=C/Nc2cccc([N+](=O)[O-])c2)CCc2ccccc21	MC4R ag barr 9.2 (no result: F508del corr)
C#CCOCCOCCOCCNc1nc(N2CCN(C(=O)CCCCCCCCCCNC(=O)[C@H]([C@@H](C)CC)n3cc(CCCCCN)nn3)CC2)nc(N2CCN(C(=O)CCCCCCCCCCNC(=O)[C@H]([C@@H](C)CC)n3cc(CCCCN=C(N)N)nn3)CC2)n1	MC4R antagonist 57 (no result: SMARCA2 activ, F508del corr)
C[C@@H]1CCCCO[C@H](CN(C)C(=O)Nc2ccccc2)[C@@H](C)CN([C@@H](C)CO)C(=O)c2cc(NS(=O)(=O)c3cccs3)ccc2O1	none (no result: MC4R ag barr, SMARCA2 activ, MC4R antagonist)
COc1cc(NC(=O)N2CCNC2=O)cc(C(=O)Nc2cccc(C(F)(F)F)c2)c1	F508del corr 8.0
O=C(Nc1ccccc1Oc1ccccc1)c1ccccc1F	SMARCA2 activ 9.5 (no result: F508del corr)
C[C@H]1CN([C@@H](C)CO)C(=O)c2cc(NC(=O)Nc3ccc(C(F)(F)F)cc3)ccc2O[C@@H]1CN(C)C	none (no result: MC4R ag barr, SMARCA2 activ, MC4R antagonist)
O=C(c1ccccn1)N1C[C@@H]2N[C@H](C1)C2c1ccc(-c2ccccc2F)cc1 (some centres not stated)	none (no result: MC4R ag barr, SMARCA2 activ, MC4R antagonist)
CCOc1ccc(/C=C/C(=O)Nc2ccc(OC)cc2[N+](=O)[O-])cc1	MC4R ag barr 34 (no result: F508del corr)
O=c1c2ccccc2sn1-c1ccc(S(=O)(=O)N2CCCCC2)cc1	none (no result: F508del corr)
O=C(Nc1ccn(CCCNC2CCN(Cc3ccccc3)CC2)c(=O)n1)OCc1ccccc1	F508del corr 9.0

Assay outcomes from PubChem BioAssay.
